Source: paper PMC5159748 (Archives of biochemistry and biophysics, 2016)

Legend:
[1] = biological target: T1, K346 (Drosophila kinesin-1 motor domain; apo-K346) (Drosophila melanogaster, UniProt P17210); assay: stopped-flow FRET; format: binding
T1 sequence (P17210 2-346): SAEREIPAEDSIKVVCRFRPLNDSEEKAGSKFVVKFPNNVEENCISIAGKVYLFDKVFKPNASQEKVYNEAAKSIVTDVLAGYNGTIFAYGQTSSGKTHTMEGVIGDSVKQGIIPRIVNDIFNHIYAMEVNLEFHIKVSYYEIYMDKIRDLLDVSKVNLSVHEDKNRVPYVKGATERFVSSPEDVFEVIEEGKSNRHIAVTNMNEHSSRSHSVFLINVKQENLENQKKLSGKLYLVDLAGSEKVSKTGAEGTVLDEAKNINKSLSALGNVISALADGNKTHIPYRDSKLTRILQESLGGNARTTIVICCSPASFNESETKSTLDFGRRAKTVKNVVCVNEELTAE
Summary of the method: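 Apo-K346 (Tev-cleaved, ADP-stripped) at 25 °C in A25 buffer (pH 6.9) with 50 mM KCl and glycerol as indicated. FRET from tyrosines to mdADP: excitation 280 nm, 418 nm long-pass emission. Association: stopped-flow mixing with ≥10-fold excess mdADP, kon = kobs/[mdADP]. Release: 0.84 μM E•mdADP chased with 400 μM MgATP, single-exponential fit. SD from ≥3 transients.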

[2] = biological target: Microtubules prepared from porcine tubulin, stabilized with paclitaxel (porcine) (UniProt P02550); assay: turbidity increase

Compound | Kd [1] [nM] | Kd [2] [nM]
CNc1ccccc1C(=O)O[C@H]1C[C@H](n2cnc3c(N)ncnc32)O[C@@H]1COP(=O)(O)OP(=O)(O)O [mdADP] | 2 | –
K346, monomeric Drosophila kinesin-1 motor domain (amino acids 2-346) (from UniProt P17210 2-346) (domain or fragment) | – | 1800
